Test [1] concerns the target T1, 5-hydroxytryptamine receptor 6 (Homo sapiens, UniProt P50406). Briefly: Displacement of [3H]LSD from human 5HT6 receptor expressed in HEK293 cells. In kind it is cell-based. The method, boiled down: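 Membranes from HEK-293 cells stably expressing human 5-HT6R, in 50 mM Tris-HCl, 10 mM MgCl2, 0.5 mM EDTA, pH 7.4. Incubated 60 min at 37 °C with 2.5 nM [3H]LSD and competitor (10^-5 to 10^-10 M). Nonspecific binding defined with 100 μM serotonin. Filtered on 0.5% PEI-soaked filters; scintillation count. Ki by Cheng-Prusoff; 2-4 experiments in triplicate.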

Test [2] deals with T1, 5-hydroxytryptamine receptor 6. Briefly: Binding affinity to human 5HT6 receptor expressed in COS7 cells assessed as emission fluorescence intensity. In kind it is cell-based. Particulars: COS-7.
The target is the same in test [3]. The test is described as follows: Binding affinity to human 5HT6 receptor assessed as emission fluorescence intensity.

Activity calls are given as the source filed them. The rule behind the calls is not given here. Some results are limits rather than exact numbers.

T1 sequence (P50406 whole entry): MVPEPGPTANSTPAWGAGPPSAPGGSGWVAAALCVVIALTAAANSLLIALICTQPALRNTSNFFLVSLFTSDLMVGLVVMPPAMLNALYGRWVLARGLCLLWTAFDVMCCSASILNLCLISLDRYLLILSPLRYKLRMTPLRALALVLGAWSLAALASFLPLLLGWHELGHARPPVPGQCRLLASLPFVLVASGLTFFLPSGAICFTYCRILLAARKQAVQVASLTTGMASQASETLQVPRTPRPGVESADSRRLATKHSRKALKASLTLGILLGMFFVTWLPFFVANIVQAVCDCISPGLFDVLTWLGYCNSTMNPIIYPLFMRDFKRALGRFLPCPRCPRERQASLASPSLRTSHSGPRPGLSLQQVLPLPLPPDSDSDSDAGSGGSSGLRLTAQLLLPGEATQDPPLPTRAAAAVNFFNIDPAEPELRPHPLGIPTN

As a reminder, the Ki is the dissociation constant of the complex between target and ligand, obtained from inhibition or displacement. The compound `COc1ccc(N(S(=O)(=O)c2cccc3c(N(C)C)cccc23)S(=O)(=O)c2cccc3c(N(C)C)cccc23)cc1N1CCNCC1` gave a Ki in test [1] of 135 nM. Besides, the Activity in test [2] amounted to 35 a.u.
Turning to `COc1ccc(NS(=O)(=O)c2cccc3c(N(C)C)cccc23)cc1N1CCN(CCCCNS(=O)(=O)c2cccc3c(N(C)C)cccc23)CC1`, in test [1], the Ki is 175 nM. Also, the Activity in test [2] is more than 1000 a.u.
In the same order, the values of `COc1ccc(NS(=O)(=O)c2cccc3c(N(C)C)cccc23)cc1N1CCN(CCCCCCCCNS(=O)(=O)c2cccc3c(N(C)C)cccc23)CC1` are 194 nM and 450 a.u.
In the case of `COc1ccc(NS(=O)(=O)c2sc3ccc(Cl)cc3c2C)cc1N1CCN(CCCCCCNC(=O)CCCC[C@@H]2SC[C@@H]3NC(=O)N[C@@H]32)CC1`, in test [1], the Ki is 90 nM.
In test [1], `COc1ccc(NS(=O)(=O)c2sc3ccc(Cl)cc3c2C)cc1N1CCN(S(=O)(=O)c2cccc3c(N(C)C)cccc23)CC1` gave a Ki of 165 nM. The Activity in test [2] turned out to be 730 a.u.
Taken in the same sequence, the figures for `Cc1c(S(=O)(=O)Nc2ccc(OCCCCCCCCNS(=O)(=O)c3cccc4c(N(C)C)cccc34)c(N3CCNCC3)c2)sc2ccc(Cl)cc12` were 741 nM and 700 a.u.
Taken in the same sequence, the figures for `COc1ccc(NS(=O)(=O)c2sc3ccc(Cl)cc3c2C)cc1N1CCN(CCCCCCNS(=O)(=O)c2cccc3c(N(C)C)cccc23)CC1` were 266 nM and more than 1000 a.u.
Take `COc1ccc(NS(=O)(=O)c2sc3ccc(Cl)cc3c2C)cc1N1CCN(CCCCCCCCNS(=O)(=O)c2cccc3c(N(C)C)cccc23)CC1`: the Ki in test [1] stood at 447 nM. Moreover, in test [2], the Activity is more than 1000 a.u.
In the same order, the values of `COc1ccc(N(CCCCCCCCNS(=O)(=O)c2cccc3c(N(C)C)cccc23)S(=O)(=O)c2sc3ccc(Cl)cc3c2C)cc1N1CCNCC1` are 215 nM and more than 1000 a.u.
`COc1ccc(N(S(=O)(=O)c2sc3ccc(Cl)cc3c2C)S(=O)(=O)c2cccc3c(N(C)C)cccc23)cc1N1CCNCC1` displayed a Ki in test [1] of 27 nM. In addition, the Activity in test [2] is 19 a.u.
Taken in the same sequence, the figures for `COc1ccc(NS(=O)(=O)c2cccc3c(N(C)C)cccc23)cc1N1CCN(CCCCCCNS(=O)(=O)c2cccc3c(N(C)C)cccc23)CC1` were 554 nM and 287 a.u.
In test [1], `COc1ccc(NS(=O)(=O)c2ccc(-c3ncc(-c4ccc(N(C)C)cc4)o3)cc2)cc1N1CCNCC1` displayed a Ki of 523 nM. In test [3], the outcome was inactive.
Turning to `COc1ccc(N(CCCCNS(=O)(=O)c2cccc3c(N(C)C)cccc23)S(=O)(=O)c2sc3ccc(Cl)cc3c2C)cc1N1CCNCC1`, in test [1], affinity was put at a Ki of 747 nM. Besides, the Activity in test [2] worked out at 221 a.u.
Taken in the same sequence, the figures for `COc1ccc(NS(=O)(=O)c2cccc3c(N(C)C)cccc23)cc1N1CCNCC1` were 8 nM and 52 a.u.

(Values after ChEMBL document CHEMBL1255218, “Development of molecular probes for the human 5-HT(6) receptor” (J Med Chem, 2010).)
